Series [1] has as its system Rattus norvegicus. The series is described as follows: Toxicity in Sprague-Dawley rat assessed as cataleptogenic effect by measuring time spent in cataleptic position at 1 to 10 mg/kg, po measured after 0.5 to 2 hrs. It counts as organism-based. Particulars: in vivo. In outline:
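Male SD rats (180–250 g, n = 7) dosed orally at 1.0, 3.0 or 10.0 mg/kg. Forepaws placed on a bar 0.9 cm in diameter, 11 cm high, at 30, 60 and 120 min after dosing. Time held is expressed as a percentage of the 60 s maximum (mean ± SEM).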

Series [2] relates to CHO. Briefly: Selectivity ratio of Ki for displacement of [3H]spiperone from recombinant human D2L receptor expressed in CHO cell membranes to Ki for displacement of [3H]methyl-spiperone from recombinant human D3 receptor expressed in CHO cell membranes. Put shortly:
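D2L binding: CHO membranes (16 µg protein) with 0.3 nM [3H]methyl-spiperone in 50 mM Tris-HCl pH 7.4, 120 mM NaCl, 10 mM MgCl2, 1 mM EDTA, with butaclamol for nonspecific binding. D3 binding: membranes (8 µg) with 0.3 nM [3H]methyl-spiperone in the same Tris buffer with 5 mM KCl, 5 mM MgCl2, 5 mM EDTA, with (+)butaclamol for nonspecific binding. Both run 60 min at 22 °C, then GF/B filtration. Ki by Cheng–Prusoff; ratio is D2 Ki/D3 Ki.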
Background: In a radioligand displacement assay an active substance lowers the binding of a labelled ligand.

In series [3] the target is T1, 5-hydroxytryptamine receptor 1A (Homo sapiens, UniProt P08908).
T1 sequence (P08908 whole entry): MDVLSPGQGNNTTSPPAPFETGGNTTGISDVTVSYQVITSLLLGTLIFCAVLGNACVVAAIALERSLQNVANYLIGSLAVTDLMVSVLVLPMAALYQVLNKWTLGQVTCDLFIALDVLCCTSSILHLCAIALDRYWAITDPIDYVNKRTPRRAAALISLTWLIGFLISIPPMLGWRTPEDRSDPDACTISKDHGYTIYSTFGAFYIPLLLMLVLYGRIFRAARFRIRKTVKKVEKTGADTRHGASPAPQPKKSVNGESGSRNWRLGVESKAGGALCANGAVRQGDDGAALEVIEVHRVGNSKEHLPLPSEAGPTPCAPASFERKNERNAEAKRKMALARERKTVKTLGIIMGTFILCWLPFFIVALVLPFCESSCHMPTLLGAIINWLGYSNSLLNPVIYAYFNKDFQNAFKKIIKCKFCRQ
Briefly: Displacement of [3H]8-OH-DPAT from recombinant human 5-HT1A receptor expressed in HEK293 cell membranes after 60 mins by scintillation counting method.

The target of series [4] is D(3) dopamine receptor (Homo sapiens, UniProt P35462). Briefly: Displacement of [3H]methyl-spiperone from recombinant human D3 receptor expressed in CHO cell membranes after 60 mins by scintillation counting method.
Sequence of D(3) dopamine receptor (P35462 whole entry): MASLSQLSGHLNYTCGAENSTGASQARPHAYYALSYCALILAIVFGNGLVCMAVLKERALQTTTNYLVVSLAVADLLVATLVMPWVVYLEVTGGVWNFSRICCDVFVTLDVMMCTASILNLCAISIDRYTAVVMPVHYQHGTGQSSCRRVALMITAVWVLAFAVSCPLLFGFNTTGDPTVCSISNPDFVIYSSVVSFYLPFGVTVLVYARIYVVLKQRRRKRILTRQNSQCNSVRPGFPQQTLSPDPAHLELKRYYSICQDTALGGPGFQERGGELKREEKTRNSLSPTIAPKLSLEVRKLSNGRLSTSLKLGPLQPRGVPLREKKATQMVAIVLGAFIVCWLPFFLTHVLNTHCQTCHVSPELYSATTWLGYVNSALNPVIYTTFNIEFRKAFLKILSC
The target of series [5] is T2, 5-hydroxytryptamine receptor 2A (Homo sapiens, UniProt P28223). The series is described as follows: Displacement of [3H]ketanserin from recombinant human 5-HT2A receptor expressed in HEK293 cell membranes after 60 mins by scintillation counting method.
T2 sequence (P28223 whole entry): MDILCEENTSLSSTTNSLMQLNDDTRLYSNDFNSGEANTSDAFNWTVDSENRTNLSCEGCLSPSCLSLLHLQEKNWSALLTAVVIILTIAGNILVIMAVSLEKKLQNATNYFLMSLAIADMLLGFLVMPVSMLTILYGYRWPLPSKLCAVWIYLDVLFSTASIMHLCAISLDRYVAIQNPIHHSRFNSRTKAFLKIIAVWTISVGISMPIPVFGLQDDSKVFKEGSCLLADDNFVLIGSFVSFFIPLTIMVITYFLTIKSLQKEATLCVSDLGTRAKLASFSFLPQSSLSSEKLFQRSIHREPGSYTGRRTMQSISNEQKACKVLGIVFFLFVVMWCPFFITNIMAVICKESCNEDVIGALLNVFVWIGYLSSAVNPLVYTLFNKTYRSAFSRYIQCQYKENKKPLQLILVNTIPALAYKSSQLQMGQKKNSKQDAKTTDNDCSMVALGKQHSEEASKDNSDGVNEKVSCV
Series [6] addresses D(2) dopamine receptor (Homo sapiens, UniProt P14416). Briefly: Displacement of [3H]spiperone from recombinant human D2L receptor expressed in CHO cell membranes after 60 mins by scintillation counting method.
Series [7] is described as follows: Stability of compound. The class given is physicochemical.
For series [8], the target named is T3, 5-hydroxytryptamine receptor 1A (Homo sapiens) (UniProt P08908).
T3 sequence (whole entry): T1 sequence (P08908 whole entry)
The note with it: CHO-K1, 10 uM.

In series [9] the target is T2, 5-hydroxytryptamine receptor 2A. Particulars: CHO-K1, 10 uM.
Series [10] has as its system Rattus norvegicus. The series is described as follows: Antipsychotic activity in Sprague-Dawley rat assessed as inhibition of conditioned avoidance behavior at 1.0 to 2.0 mg/kg, ip administered as single dose measured after 1 hr. It counts as functional, organism-based. In outline: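 Male SD rats (150–180 g, 6 per group) trained in automated shuttle-boxes; only rats exceeding 80% avoidance were used. Single i.p. dose of 1.0 or 2.0 mg/kg given 1 h before a 20-trial session. Read-out is percentage of avoidance (mean ± SEM, n = 6), compared with the vehicle group.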

Series [11] relates to Rattus norvegicus. Briefly: Reversal of PCP-induced hyperlocomotion activity in ip dosed Sprague-Dawley rat pretreated for 10 mins followed by PCP challenge measured after […]. It counts as functional, organism-based.
In series [12] the target is T4, Muscarinic acetylcholine receptor M1 (Homo sapiens, UniProt P11229).
T4 sequence (P11229 whole entry): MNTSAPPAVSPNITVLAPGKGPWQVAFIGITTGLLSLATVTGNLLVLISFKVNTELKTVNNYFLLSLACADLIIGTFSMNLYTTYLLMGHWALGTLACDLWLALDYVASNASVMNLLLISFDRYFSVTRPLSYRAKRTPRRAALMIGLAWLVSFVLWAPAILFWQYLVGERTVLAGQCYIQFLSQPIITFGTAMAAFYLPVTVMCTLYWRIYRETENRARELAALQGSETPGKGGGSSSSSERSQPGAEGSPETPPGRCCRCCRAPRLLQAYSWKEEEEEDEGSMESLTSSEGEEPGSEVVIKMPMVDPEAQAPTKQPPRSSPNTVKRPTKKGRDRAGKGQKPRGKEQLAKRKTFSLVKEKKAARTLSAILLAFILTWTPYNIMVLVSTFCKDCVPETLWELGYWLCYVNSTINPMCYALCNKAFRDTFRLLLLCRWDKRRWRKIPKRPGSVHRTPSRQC
Briefly: Displacement of [3H]pirenzepine from recombinant human M1 receptor expressed in CHO cell membranes at 1 uM after 60 mins by scintillation counting method relative to control. Particulars: CHO cell membranes expressing recombinant human M1 receptor, probe [3H]pirenzepine. In outline:
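Nonspecific binding defined with […]. Filtered on PEI-soaked GF/B and scintillation counted. Expressed as percent inhibition of control specific binding at a single test concentration.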

Series [13] relates to Rattus norvegicus. The series is described as follows: Cognitive enhancement effect in Sprague-Dawley rat assessed as reversal of PCP-impaired performance by measuring increase in time spent exploring novel object in comparison to familiar object at 0.1 mg/kg, po administered 60 mins prior to test by novel object recognition assay.

A word on the Ki: it is a dissociation constant, usually derived from enzyme kinetics or from competition with a known ligand. The term inhibition denotes the change of the read-out against control, counted positive when it falls.

Calls of active or inactive are those of the source. The rule behind the calls is not given here.

Sequence of D(2) dopamine receptor (P14416 whole entry): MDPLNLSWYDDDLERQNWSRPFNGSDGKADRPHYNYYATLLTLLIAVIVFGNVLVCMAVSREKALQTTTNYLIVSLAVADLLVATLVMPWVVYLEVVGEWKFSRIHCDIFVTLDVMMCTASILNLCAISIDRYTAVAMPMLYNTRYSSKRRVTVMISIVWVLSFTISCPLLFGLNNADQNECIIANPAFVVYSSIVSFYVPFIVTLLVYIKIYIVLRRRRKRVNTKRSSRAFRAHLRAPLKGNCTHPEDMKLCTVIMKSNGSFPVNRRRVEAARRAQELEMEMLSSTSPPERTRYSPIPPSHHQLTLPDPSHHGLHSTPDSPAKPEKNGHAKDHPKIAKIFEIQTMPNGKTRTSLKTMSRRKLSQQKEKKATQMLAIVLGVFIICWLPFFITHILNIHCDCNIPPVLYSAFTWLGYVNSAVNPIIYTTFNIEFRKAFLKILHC

On to `Cc1nc2n(c(=O)c1CCN1CCC(c3noc4cc(F)ccc34)CC1)CCCC2` [RISPERIDONE], for which the Activity result in [1] was “Non-Toxic”.

In the case of `CCOC(=O)N[C@H]1CC[C@H](CCN2CCN(c3nsc4ccccc34)CC2)CC1`, the Ratio Ki in series [2] came to 12.2. In addition, the Ki in series [3] stood at 0.2 nM; in [4], 0.058 nM; in [5] it was 0.53 nM; in [6], 0.71 nM. The Stability result in series [7] was “Unstable”.

Regarding `CSc1ccc2c(c1)C(N1CCN(C)CC1)Cc1ccccc1S2` (stereo not given), the inhibition in series [8] worked out at 108%; in series [9] it was 100%.

Regarding `O=C(Nc1ccccc1)N[C@H]1CC[C@H](CCN2CCN(c3nsc4ccccc34)CC2)CC1`, the Ratio Ki in series [2] worked out at 14.7. Moreover, the Ki in [3] came to 1.4 nM; in [4] it was 0.043 nM; in series [5] it was 0.21 nM; in series [6] it was 0.63 nM. The inhibition entry in series [10] is “Active”.

Turning to `CN(C)C(=O)N[C@H]1CC[C@H](CCN2CCN(c3cccc(Cl)c3Cl)CC2)CC1` [CARIPRAZINE], the Activity entry in series [11] is “Dose-dependent effect”; in [1] it was “Non-Toxic”. Further, the inhibition at 1 h, 1 µM in [12] was < 20%. Moreover, the inhibition entry in series [10] was “Active”. The outcome in series [13] was Active.

Values taken from ChEMBL document CHEMBL3872208, “Synthesis and pharmacological characterization of novel N-(trans-4-(2-(4-(benzo[d]isothiazol-3-yl)piperazin-1-yl)ethyl)cyclohexyl)amides as potential multireceptor atypical antipsychotics” (Eur J Med Chem, 2016).
